This is a sample that favours compounds with a hit; in the whole collection about 1.9% have one here.
NadD block: inhibitors of Staphylococcus aureus NadD. inhibition, % at 20 µM. 0.78% of 360,000 active. purified NadD enzyme, colorimetric absorbance read-out. AID 602399; in the data active means inhibition above about 26%
IMP-1 inh: inhibitors of Pseudomonas aeruginosa IMP-1 metallo-beta-lactamase. AID 1556. inhibition, % at 5.6 µM. 0.45% of 290,000 active. purified IMP-1, nitrocefin hydrolysis, epi-absorbance fluorescence;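 active means inhibition above the mean plus 3 SD of all compounds in the same screening run, cut at about 4.5% in these data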;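 further: 0% = IMP-1 with DMSO and 100% = DMSO wells lacking enzyme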
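Material – recombinant IMP-1 enzyme, purified · Amount – IMP-1 0.2 nM before substrate addition · Medium – HEPES buffer pH 7.1 with ZnSO4 and Brij 35 · Timing – 25 °C, 15 min preincubation, 25 min reaction · Measured by – plate fluorescence quenching by hydrolysis product, ex 480/em 530 nm · Read-out – percent enzyme inhibition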
VIM-2 inhibitor: inhibitors of Pseudomonas aeruginosa VIM-2 metallo-beta-lactamase. purified VIM-2, nitrocefin hydrolysis, epi-absorbance fluorescence. inhibition, % at 5.6 µM. 0.89% of 290,000 active;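 active means inhibition above the mean of all tested compounds plus 3 SD, cutoff set per screening run, cut at about 7.5% in these data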;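 further: red hydrolysis product quenches plate fluorescence so inhibitors raise well fluorescence; 0% = enzyme with DMSO and 100% = DMSO without enzyme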
HCV core dimer: blocks dimerization of HCV core protein; TR-FRET GST/Flag-core106 dimerization, 1536-well; inhibition, % at 5 µM; 0.33% of 300,000 active;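 active means inhibition above the mean of all tested compounds plus 3 SD, set per screening campaign, cut at about 45% in these data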
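Assay system: tagged HCV core106 pair (GST and Flag); medium: KF-containing HEPES buffer, pH 7.45, DTT, CHAPS, BSA; also added: Eu donor and XL665 acceptor anti-tag antibodies; dosing: 5 µM single dose; timing: compound-protein-antibody incubation 4 h at 22.5 °C; signal: TR-FRET 671 and 617 nm emission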
An asterisk follows results filed as active; x = not tested or not shown.

SMILES	NadD block	IMP-1 inh	VIM-2 inhibitor	HCV core dimer
C=CCOC(=O)COc1cc(C)cc2oc(=O)c3c(c12)CCC3	-0.5	-2.3	4.6	2.1
O=C(O)c1ccc2c(c1)C1C(Cl)C(Sc3ccccc3[N+](=O)[O-])CC1C(c1cccc([N+](=O)[O-])c1)N2 (centres undefined)	32.9*	-2.9	-4.9	x
CS(=O)(=O)Nc1ccc(Cc2noc(-c3ccc4[nH]cc(CCN)c4c3)n2)cc1	x	-0.1	29.5*	-2.9
CCc1ccc(-n2c(O)c(/C=N/NC(=O)c3ccncc3)c(=O)[nH]c2=O)cc1	1.2	12.8*	-3.4	-2.2
COC(=O)C1=C(c2c(C)noc2C)C[C@@H]2CC[C@H]1N2C(=O)NC1CCCCC1	-6.5	x	x	x
COc1ccc(C(c2nnnn2-c2c(C)cccc2C)N2CCC3(CC2)C(=O)NCN3c2ccccc2)cc1 (centres undefined)	8.4	x	x	x
CCN1C(=O)NC(=O)/C(=C\c2cn(CC(=O)N3CCCCC3)c3ccccc23)C1=O	1.7	-1.9	10.6*	16.9
N=C1c2ccccc2CN1c1ccc(F)c([N+](=O)[O-])c1	-4.1	-1.9	-1.6	-0.9
CN1C(=O)/C(=C\c2ccc(Br)s2)C(=O)NC1=S	34.3*	3.8	3.3	4.6
CC1=NN(c2ccccc2)C(=O)C1/C=C1/C(=O)NC(=O)N(c2cccc(C)c2)C1=O (centres undefined)	x	0.1	1.9	x
Cc1cc(OCc2ccc([N+](=O)[O-])cc2)c2c3c(c(=O)oc2c1)CCCC3	-3.1	-0.9	0.0	14.8
Clc1cccc(N2Cc3cc(-c4ccccc4)ccc3-n3nncc3C2)c1	33.1*	x	x	x
CC(C)c1ccc(-n2c(O)c(/C=N/NC(=O)c3ccncc3)c(=O)[nH]c2=O)cc1	4.4	-2.8	-4.2	10.8
CC(C)(C)n1cc(C(=O)c2ccc3ccccc3c2O)cn1	-12.9	-3.5	-3.4	6.7
CCN(CC)C(=O)c1ccc2c(c1)C1C(Cl)C(Sc3ccccc3[N+](=O)[O-])CC1C(C(=O)O)N2 (centres undefined)	21.0	-5.6	-3.7	20.3
CCN1C(=O)NC(=O)/C(=C\c2cn(CC(=O)N3CCCC3)c3ccccc23)C1=O	-1.2	0.9	3.1	0.9
O=C(O)c1ccccc1-c1ccc(C=C2C(=O)N(c3ccccc3)C(=S)N(c3ccccc3)C2=O)o1	12.4	14.4*	1.4	10.4
Cc1cc(OCC(=O)NCc2ccc(S(N)(=O)=O)cc2)c2c3c(c(=O)oc2c1)CCC3	-0.9	-2.9	9.4*	5.2
C=CCn1c(O)c(/C=C2/C=c3ccccc3=N2)c(=O)[nH]c1=S	6.0	10.6*	0.6	4.0
C[C@]12CCC3C(CC[C@H]4C[C@H](O)CC[C@]34C)C1C[C@H](O)[C@@H]2O (some centres undefined)	-0.5	x	x	x
O=[N+]([O-])c1ccc(NCc2ccccc2)c2nonc12	x	30.5*	22.9*	-6.7
COC(=O)C1=C(c2ccc(C(C)=O)cc2)C[C@@H]2CC[C@H]1N2C(=O)NC(C)C	-0.2	x	x	x
COC(=O)C1=C(c2cccc(OCc3ccccc3)c2)C[C@@H]2CC[C@H]1N2C(=O)NCc1ccc(C(F)(F)F)cc1	-3.2	x	x	x
O=C1NC(=O)N(c2ccccc2)C(=O)/C1=C\c1ccc([N+](=O)[O-])o1	x	-1.0	-3.3	2.4
O=C(O)c1cccc2c1NC(c1cccc([N+](=O)[O-])c1)C1CC(Sc3ccccc3[N+](=O)[O-])C(Cl)C21 (centres undefined)	59.9*	-2.7	-5.8	x
SMILES	NadD block	IMP-1 inh	VIM-2 inhibitor	HCV core dimer
CN(C)CCN=Cc1c(O)n(-c2cccc(C(F)(F)F)c2)c(=O)[nH]c1=O	3.2	-2.5	-1.1	-12.6
Cc1cccc(N2C(=O)NC(=O)/C(=C\c3ccc4c(c3)CCCN4Cc3ccccc3)C2=O)c1	37.5*	-2.2	-3.6	21.4
Cc1cc(Cl)ccc1C(=O)C1CCCN(C2CCSCC2)C1 (centres undefined)	3.3	-1.9	-2.1	-1.6
C=CCn1c(O)c(/C(C)=N/N2CCN(C)CC2)c(=O)[nH]c1=O	-1.6	-2.8	6.6	1.5
CO[C@H]1[C@@H](OC)CC(OC2OC(CO)C(O)C(O)C2O)/C(=C\C#N)[C@@H]1O (some centres undefined)	-7.2	0.7	-1.9	-10.3
Cc1cc(OCc2nn[nH]n2)c2c3c(c(=O)oc2c1)CCCC3	-1.0	1.0	9.0*	1.5
Cn1cccc1/C=C1/C(=O)NC(=S)N(Cc2ccc(F)cc2)C1=O	45.2*	-4.1	-4.1	66.3*
CCN(CC)P(=O)(NC(=O)C(Cl)(Cl)Cl)N(CC)CC.[Cl-].[Cl-].[Cl-].[Nd+3]	0.5	22.2*	-1.3	-2.5
C=C1C(=O)O[C@@H]2C[C@@H](C)[C@H]3C=CC(=O)[C@]3(O)C[C@@H]12	-3.3	x	x	46.6*
CN1CCN(C(=O)COc2ccc(-c3nc4ccccc4s3)cc2)CC1	-10.6	-0.1	7.8*	-0.9
CC1=C(O)C(=O)C=C2C1=CC=C1C2(C)CCC2(C)C3CC(C)(C(=O)O)CCC3(C)CCC12C (centres undefined)	46.7*	x	x	x
CN(C)C1C(=O)C(C(N)=O)=C(O)C2(O)C(=O)C3=C(O)c4c(O)cccc4C(C)(O)C3CC12 (centres undefined)	-1.9	0.1	-1.2	-0.2
COP(=O)(OC)C(NS(=O)(=O)c1ccccc1)C(Cl)(Cl)Cl (centres undefined)	-8.2	-1.7	-1.2	-0.1
O=C1NC(=O)C2=Cc3ccc(O)cc3OC2(O)N1 (centres undefined)	x	0.8	-2.8	x
COc1ccc(-c2ccc3c(c2)CN(c2cccc(Cl)c2)Cc2cnnn2-3)cc1	7.9	x	x	x
CCOC(=O)C1=CC(=C2C(=O)N(CC)C(=S)N(CC)C2=O)c2ccccc2O1	x	6.2*	-1.7	3.8
Cc1ccc(NC(=O)c2ncn(CCCNCCN3CCOCC3)n2)cc1C	-1.7	x	x	x
O=c1[nH]c(O)c(N=Nc2cc(C(F)(F)F)ccc2Cl)c(=O)[nH]1	1.4	0.3	11.4*	3.9
CN(C)[C@@H]1C(=O)C(C(N)=O)=C(O)[C@@]2(O)C(=O)C3=C(O)c4c(O)cccc4[C@@](C)(O)[C@H]3C[C@@H]12	x	x	x	52.1*
Cn1c(O)c(/C=C/C=Nc2ccccc2)c(=O)n(C)c1=S	-3.8	6.1*	4.7	-11.2
CN1C(=O)CN=C(c2ccccc2Cl)c2cc(Br)ccc21	2.4	11.0*	-1.7	-7.0
CC(C)(C)n1cc(C(=O)c2ccccc2OCCCF)cn1	1.8	-0.8	10.7*	1.9
Cc1cccc(-n2c(O)c(/C=C/C=Nc3ccccc3)c(=O)[nH]c2=O)c1	-6.3	3.1	1.1	-7.7
O=C1NC(=S)NC(=O)C1=Cc1ccc(Br)s1	45.9*	7.1*	2.8	4.3
CN1CCN(C(=O)COc2ccc3ccccc3c2)CC1	-7.2	-0.6	0.5	-5.5
O=[N+]([O-])c1ccc(NCc2ccc(Cl)cc2)c2ccncc12	5.3	-1.7	-1.6	-11.9

Compound activity deposited in PubChem BioAssay by several laboratories.
